Experimental data as given in ChEMBL document CHEMBL1955860, “Design, synthesis, and biological evaluation of 4-arylmethyl-1-phenylpyrazole and 4-aryloxy-1-phenylpyrazole derivatives as novel androgen receptor antagonists” (Bioorg Med Chem, 2012).

How the values were obtained:
[1] = Anticancer activity against human LNCaP-hr cells assessed as prostate specific antigen level at 10 uM after 3 days by enzyme immunoassay relative to control; assay type: functional
Outline: (§1)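 LNCaP-hr cells (CRPC model, T877A AR) seeded at 40,000 cells/well in phenol red-free RPMI1640 with 10% DCC-FBS; compounds at 1–10 µM added next day; secreted PSA measured and expressed as % of control; n = 3.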

[2] = Anticancer activity against human LNCaP-hr cells assessed as prostate specific antigen level at 1 uM after 3 days by enzyme immunoassay relative to control; assay type: functional; outline: as §1
Mus musculus [3] = assay: Toxicity in athymic nude BALB/c mouse xenografted with human LNCaP-hr cells assessed as body weight loss at 20 mg/kg, po bid after 28 days; assay type: organism-based; parameters: dose 20 mg/kg, route oral; conditions: in vivo
Outline: (§2)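 Castrated mice bearing s.c. LNCaP-hr xenografts (n = 6/group), dosed orally twice daily for 28 days in 0.5% methylcellulose vehicle; body weight tracked over the treatment period versus castration + vehicle controls.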

[4] = Anticancer activity against human LNCaP-hr cells xenografted in BALB/c athymic nude mouse assessed as change in tumor volume at 20 mg/kg, po bid after 28 days relative to control; assay type: functional
Outline: (§3)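 Mice castrated, then given LNCaP-hr cells (5 × 10⁷ cells/mL in PBS/Matrigel 1:1) s.c. in flank the same day; grouped at ~100–300 mm³ tumor volume (n = 6/group); from next day, oral dosing in 0.5% methylcellulose vehicle, bid or qd, 28 days. T/C% = tumor volume increase in treated/vehicle group × 100; serum/plasma PSA at end by ELISA.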

[5] = Anticancer activity against human LNCaP-hr cells xenografted in BALB/c athymic nude mouse assessed as prostate specific antigen level in plasma at 20 mg/kg, po bid after 28 days relative to control; assay type: functional; outline: as §3
[6] = Anticancer activity against human LNCaP-hr cells xenografted in BALB/c athymic nude mouse assessed as prostate specific antigen level in plasma at 40 mg/kg, po bid after 28 days relative to control; assay type: functional; outline: as §3
Mus musculus [7] = assay: Toxicity in athymic nude BALB/c mouse xenografted with human LNCaP-hr cells assessed as body weight loss at 40 mg/kg, po bid after 28 days; assay type: organism-based; parameters: dose 40 mg/kg, route oral; conditions: in vivo; outline: as §2
Mus musculus [8] = assay: Toxicity in athymic nude BALB/c mouse xenografted with human LNCaP-hr cells assessed as body weight loss at 50 mg/kg, po bid after 28 days; assay type: organism-based; parameters: dose 50 mg/kg, route oral; conditions: in vivo; outline: as §2
[9] = Anticancer activity against human LNCaP-hr cells xenografted in BALB/c athymic nude mouse assessed as change in tumor volume at 40 mg/kg, po bid after 28 days relative to control; assay type: functional; outline: as §3
[10] = Anticancer activity against human LNCaP-hr cells xenografted in BALB/c athymic nude mouse assessed as change in tumor volume at 50 mg/kg, po bid after 28 days relative to control; assay type: functional; outline: as §3
[11] = Anticancer activity against human LNCaP-hr cells xenografted in BALB/c athymic nude mouse assessed as prostate specific antigen level in plasma at 50 mg/kg, po bid after 28 days relative to control; assay type: functional; outline: as §3
[12] = Anticancer activity against human LNCaP-hr cells xenografted in BALB/c athymic nude mouse assessed as change in tumor volume at 100 mg/kg, po qd after 28 days relative to control; assay type: functional; outline: as §3
[13] = Anticancer activity against human LNCaP-hr cells xenografted in BALB/c athymic nude mouse assessed as prostate specific antigen level in plasma at 100 mg/kg, po qd after 28 days relative to control; assay type: functional; outline: as §3

| SMILES | Activity [1] [%] | Activity [2] [%] | also measured |
| --- | --- | --- | --- |
| Cc1nn(-c2ccc(C#N)c(Cl)c2)c(C)c1Cc1ccc(C(=O)NC(C)(C)C)cc1 | 57 | 33 |  |
| Cc1nn(-c2ccc(C#N)c(Cl)c2)c(C)c1Cc1ccc(C(=O)NCC(C)(C)O)cc1 | 31 | 27 | Activity (Mus musculus [3]): Non-toxic; T/C [4]: 15%; T/C [5]: 88%; T/C [6]: 23%; Activity (Mus musculus [7]): Non-toxic; Activity (Mus musculus [8]): Non-toxic; T/C [9]: 3% |
| Cc1nn(-c2ccc(C#N)c(Cl)c2)c(C)c1Cc1ccc(C(=O)N2CCOCC2)cc1 |  | 35 |  |
| Cc1nn(-c2ccc(C#N)c(Cl)c2)c(C)c1Oc1ccc(C(=O)NCC(C)(C)O)cc1 | >100 | 33 |  |
| Cc1nn(-c2ccc(C#N)c(Cl)c2)c(C)c1Cc1cccc(C(N)=O)c1 | 35 | 21 |  |
| Cc1nn(-c2ccc(C#N)c(Cl)c2)c(C)c1Cc1ccc(C(N)=O)cc1 |  | 76 |  |
| Cc1nn(-c2ccc(C#N)c(Cl)c2)c(C)c1Cc1ccc(C(=O)N(C)C)cc1 |  | 21 |  |
| Cc1nn(-c2ccc(C#N)c(Cl)c2)c(C)c1Cc1ccc(C(=O)NCCO)cc1 |  | 33 |  |
| Cc1nn(-c2ccc(C#N)c(Cl)c2)c(C)c1Oc1ccc(C(=O)N2CCOCC2)cc1 | 22 | 22 |  |
| CC(=O)Nc1ccc(Oc2c(C)nn(-c3ccc(C#N)c(Cl)c3)c2C)nc1 | 14 | 8 |  |
| Cc1nn(-c2ccc(C#N)c(Cl)c2)c(C)c1Oc1ccc(NC(=O)C(C)(C)C)cn1 | 5 | 8 | T/C [10]: 2%; T/C [11]: 17% |
| CC(=O)Nc1ccc(Oc2c(C)nn(-c3ccc(C#N)c(Cl)c3)c2C)cn1 | 39 | 11 |  |
| CC(O)(CS(=O)(=O)c1ccc(F)cc1)C(=O)Nc1ccc(C#N)c(C(F)(F)F)c1 (configuration not stated) [BICALUTAMIDE] | >100 |  | T/C [12]: 37%; T/C [13]: 142% |
